Bioassay records as filed in PubChem BioAssay.
Runt-SMMHC FRET: inhibitors of RUNX1 Runt–CBFb-SMMHC binding, primary screen, biochemical, FRET, Cerulean-Runt, Venus-CBFb-SMMHC, uHTS; Runt-related transcription factor 1 (Homo sapiens) + Core-binding factor subunit beta …; Cerulean-Runt/Venus-CBFb-SMMHC FRET ratio 530/480, 1 h; inhibition, % at 20 µM; 0.74% of 220,000 active;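 active = mean inhibition across duplicate retests at 20 µM reaching about 50%, limit read from the data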;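 note: 0% = DMSO wells and 100% = wells with excess untagged CBFb-SMMHC; inhibitors lower the FRET ratio by blocking Runt binding to CBFb-SMMHC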
Target sequence (Q01196 whole entry, looked up): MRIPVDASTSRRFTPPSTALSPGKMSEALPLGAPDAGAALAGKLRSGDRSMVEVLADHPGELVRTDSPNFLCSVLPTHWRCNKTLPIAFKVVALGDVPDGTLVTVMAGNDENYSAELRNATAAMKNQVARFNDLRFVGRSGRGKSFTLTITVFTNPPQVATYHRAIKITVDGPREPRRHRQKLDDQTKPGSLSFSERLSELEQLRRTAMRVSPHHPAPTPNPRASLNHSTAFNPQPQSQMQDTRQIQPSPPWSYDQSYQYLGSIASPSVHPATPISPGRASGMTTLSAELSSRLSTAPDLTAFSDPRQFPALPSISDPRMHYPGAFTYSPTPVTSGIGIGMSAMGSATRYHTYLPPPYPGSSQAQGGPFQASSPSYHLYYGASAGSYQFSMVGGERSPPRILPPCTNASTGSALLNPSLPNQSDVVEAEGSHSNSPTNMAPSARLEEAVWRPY
Target sequence (Q13951 whole entry, looked up): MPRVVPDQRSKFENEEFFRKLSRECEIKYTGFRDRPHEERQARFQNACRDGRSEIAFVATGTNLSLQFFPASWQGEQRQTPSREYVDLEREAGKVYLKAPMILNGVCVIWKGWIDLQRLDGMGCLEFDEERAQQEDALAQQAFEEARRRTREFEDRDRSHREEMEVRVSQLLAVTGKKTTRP
RanGTP-Imp inh: inhibitors of RanGTP-importin-beta interaction, primary screen, biochemical, FRET, CFP-Ran, YFP-importin-beta, homogeneous; Ran GTPase (GTP-bound) - importin-beta complex; cell-free CFP-Ran/YFP-importin-beta FRET ratio; inhibition, % (test concentration not listed); 1.1% of 300,000 active; AID 2216, 2009;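 active = more than half of the replicate wells show a fall in the fluorescence ratio signal beyond about 16%, limit read from the data, passing the limit was not always enough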;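 note: 0% = DMSO wells and 100% = Ran loaded with GDP instead of GTP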
MEX-5 binding: MEX-5 zinc finger RNA-binding disruptors – biochemical, C. elegans, fluorescence polarization, MLPCN library, primary screen; MEX-5/FITC-TCR2 RNA binding; active compounds read low; 0.38% of 300,000 active; Zinc finger protein mex-5 (Caenorhabditis elegans), Q9XUB2; activity score (negative = inhibition of binding), % at 10 µM;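 active = inhibition past about -25% in most replicates, and total fluorescence under double the plate's negative control median, limit read from the data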;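 note: 0% = DMSO and -100% = 5 µM competing unlabeled TCR2 RNA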
Runt-CBFb FRET: inhibitors of RUNX1 Runt–CBFb binding, primary screen, biochemical, FRET, Cerulean-Runt, Venus-CBFb, uHTS | 0.46% of 220,000 active | Runt-related transcription factor 1 (Homo sapiens) + Core-binding factor subunit beta … | inhibition, % at 20 µM | Cerulean-Runt/Venus-CBFb FRET ratio 530/480, 1 h;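 active = inhibition over about 50% at 20 µM in the single-dose screen, limit read from the data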;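 note: 0% = DMSO wells and 100% = excess unlabeled CBFb competitor control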
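Measured by: fluorescence energy transfer, 422 nm excitation, 530/480 nm emission; test system: Cerulean-tagged RUNX1 Runt domain (FRET donor) fusion protein; buffer or medium: Tris pH 7.5 buffer with BSA; compound: one dose, 20 µM compound, 1% DMSO; times: two 1 h room-temperature incubations shielded from light; benchmarks: unlabeled CBFb 5 µM, positive control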
KLK7 zymogen act: proKLK7 zymogen activators, primary screen, biochemical, fluorescence intensity; purified proKLK7, EDANS-DABCYL substrate fluorescence; 100% is mature enzyme control, 0% vehicle; 0.9% of 370,000 active; activation, % at 7 µM; Kallikrein-7 (Homo sapiens), P49862;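 active = activation above the mean of all tested compounds plus 3 SD, computed per campaign excluding outliers beyond control limits, cut at about 13% in these data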
* marks the source's active call; other numbers are inactive results. Shown are actives, neighbours in structure and some others; about 2.1% of the full set was active somewhere.

`CC1(C)Cc2c(cnn2-c2cccc(F)c2)C(NC(=O)CSc2ccccn2)C1` (configuration not stated) gave RanGTP-Imp inh 9, MEX-5 binding -44* and KLK7 zymogen act 4.
For N#Cc1ccc(/C=N/NC(=O)c2cccc(S(=O)(=O)N3CCOCC3)c2)cc1 the results were Runt-SMMHC FRET -1, RanGTP-Imp inh 32*, MEX-5 binding -6, Runt-CBFb FRET 1 and KLK7 zymogen act 1.
For CC(=O)OCCNc1cc(N2CCN(C)CC2)c2noc3c2c1C(=O)c1ccccc1-3 the results were Runt-SMMHC FRET -2, Runt-CBFb FRET -3 and KLK7 zymogen act 0.
Oc1ccc(-c2csc(Nc3ccccn3)n2)cc1O was read as RanGTP-Imp inh -1, MEX-5 binding -32* and KLK7 zymogen act 0.
`CC[C@@H](CCCCCC#N)CCC(=O)N(c1ccccc1)c1ccccc1` gave KLK7 zymogen act 0.
`CCCC(=O)Nc1nn(CC(C)C)c2nc3cc(C)ccc3cc12` gave RanGTP-Imp inh 28*, MEX-5 binding 2 and KLK7 zymogen act -2.
For CC(C)CN1C(=O)[C@]2(CC(=O)N(C)C2c2ccccc2)c2cc(-n3cc(-c4ccccc4)nn3)ccc21 (some centres not stated) the results were KLK7 zymogen act 1.
For O=C(Nc1nc2ccccc2s1)c1cc2c(s1)-c1ccccc1OC2 the results were Runt-SMMHC FRET 59*, RanGTP-Imp inh 37*, MEX-5 binding 1, Runt-CBFb FRET 19 and KLK7 zymogen act 0.
Screening Cc1ccc(S(=O)(=O)N2C3CCCCC3O[C@H]2CC(=O)OCc2ccccc2)cc1 (some centres not stated) returned KLK7 zymogen act 0.
For CCOC(=O)c1c(NC(=O)CC)sc2c1CCN(Cc1ccccc1)C2 the results were RanGTP-Imp inh 89*, MEX-5 binding 1 and KLK7 zymogen act 1.
`Cc1ccc(C2NC(=O)c3c(sc4c3CCN(C)C4)N2)o1` (configuration not stated) gave Runt-SMMHC FRET 72*, RanGTP-Imp inh 106*, MEX-5 binding -10, Runt-CBFb FRET 88* and KLK7 zymogen act 11.
Screening CCn1nc(NC(=O)C(C)(C)C)c2cc3cccc(C)c3nc21 returned RanGTP-Imp inh 47*, MEX-5 binding 1 and KLK7 zymogen act 3.
c1cnn2c(-c3ccc4c(c3)CCO4)cnc2c1 was read as KLK7 zymogen act 4.
For COc1cc(NCCCCC(C)N)c2nccc(C)c2c1 (configuration not stated) the results were KLK7 zymogen act 1.
Cc1ccc(CC(=O)NCCCn2ccnc2)cc1 was read as Runt-SMMHC FRET 5, RanGTP-Imp inh 1, MEX-5 binding -1, Runt-CBFb FRET 2 and KLK7 zymogen act 0.
`Cc1cc(NCCO)c2ccccc2n1` gave Runt-SMMHC FRET -4, RanGTP-Imp inh -1, MEX-5 binding 0, Runt-CBFb FRET -3 and KLK7 zymogen act 1.
COc1ccc2nc(Nc3sc4c(c3C(N)=O)CCCC4)sc2c1 was read as Runt-SMMHC FRET 67*, Runt-CBFb FRET 45 and KLK7 zymogen act -4.
COc1ccc(C(=O)Nc2cc(C(C)=O)c(C)oc2=O)cc1 was read as Runt-SMMHC FRET 1, RanGTP-Imp inh 0, MEX-5 binding -2, Runt-CBFb FRET 8 and KLK7 zymogen act 0.
